The results in this text go back to ChEMBL document CHEMBL3616399, “Design, synthesis, and structure-activity relationship studies of novel thienopyrrolidone derivatives with strong antifungal activity against Aspergillus fumigates” (Eur J Med Chem, 2015).

Converted amounts (≈) assume the structure as drawn. Bounds are passed on as bounds.

Common to all, as to assay type: functional
One test has as its system Aspergillus fumigatus. Put plainly: Antifungal activity against Aspergillus fumigatus 7544 after 48 hrs by serial dilution method. To be noted: Aspergillus fumigatus, 7544, 48 h. The essentials:
(§1)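 MIC by broth serial dilution per NCCLS/CLSI (M27-A3 yeasts, M38-A2 filamentous) in 96-well plates; ATCC strains plus clinical isolates; C. parapsilosis 22019 run as quality-control strain in every assay. Compounds dissolved in DMSO, serially diluted in growth medium; incubation 35 °C; MIC read at 24 h (Candida), 48 h (A. fumigatus), 72 h (C. neoformans).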

For the next test, the system named is Cryptococcus neoformans. Briefly: Antifungal activity against Cryptococcus neoformans 32609 after 72 hrs by serial dilution method. As to conditions: Cryptococcus neoformans, 32609, 72 h. The method, boiled down: as §1
A further test concerns Nakaseomyces glabratus. Briefly: Antifungal activity against Candida glabrata 537 after 24 hrs by serial dilution method. To be noted: Nakaseomyces glabratus, 537, 24 h. The method, boiled down:
as §1

Test [1] concerns Candida albicans. Briefly: Antifungal activity against Candida albicans SC5314 after 24 hrs by serial dilution method. As to conditions: SC5314, 24 h. The essentials:
as §1

The next test deals with Candida parapsilosis. Briefly: Antifungal activity against Candida parapsilosis 22019 after 24 hrs by serial dilution method. As to conditions: Lodderomyces parapsilosis, 22019, 24 h. The method, boiled down:
as §1

Test [2] has as its system Candida albicans. Briefly: Antifungal activity against Candida albicans Y0109 after 24 hrs by serial dilution method. As to conditions: Y0109, 24 h. The method, boiled down: as §1

`C[C@@H](N1CCc2cc(-c3cncnc3)sc2C1)[C@](O)(Cn1cncn1)c1ccc(F)cc1F`: the MIC in the test on Aspergillus fumigatus is 32 µg/mL (≈ 68.3 µM); against Cryptococcus neoformans it was 0.125 µg/mL (≈ 0.267 µM); against Nakaseomyces glabratus, 1 µg/mL (≈ 2.13 µM); against Candida albicans [1], 0.25 µg/mL (≈ 0.534 µM); in the test on Candida parapsilosis, 0.125 µg/mL (≈ 0.267 µM); in the test with Candida albicans [2] it was 0.125 µg/mL (≈ 0.267 µM).
As to `C[C@@H](N1Cc2sc(-c3cncnc3)cc2C1=O)[C@](O)(Cn1cncn1)c1ccc(F)cc1F`, the MIC against Aspergillus fumigatus was determined as 32 µg/mL (≈ 68.3 µM); with Cryptococcus neoformans, 0.0078 µg/mL (≈ 0.0166 µM); in the test with Nakaseomyces glabratus it was 0.0156 µg/mL (≈ 0.0333 µM); against Candida albicans [1] it was 0.0156 µg/mL (≈ 0.0333 µM); in the test on Candida parapsilosis it was 0.0156 µg/mL (≈ 0.0333 µM); against Candida albicans [2], 0.0156 µg/mL (≈ 0.0333 µM).
As for `OC(Cn1cncn1)(Cn1cncn1)c1ccc(F)cc1F` [FLUCONAZOLE], the minimal inhibitory concentration (MIC) against Aspergillus fumigatus is more than 64 µg/mL; against Cryptococcus neoformans it was 4 µg/mL (≈ 13.1 µM); against Nakaseomyces glabratus, 1 µg/mL (≈ 3.27 µM); against Candida albicans [1], 0.25 µg/mL (≈ 0.816 µM); against Candida parapsilosis it was 1 µg/mL (≈ 3.27 µM); in the test with Candida albicans [2] it was 0.25 µg/mL (≈ 0.816 µM).
In the case of `C[C@@H](N1Cc2cc(-c3cncc(F)c3)sc2C1=O)[C@](O)(Cn1cncn1)c1ccc(F)cc1F`, the MIC is 4 µg/mL (≈ 8.24 µM) in the test on Aspergillus fumigatus; 0.0312 µg/mL (≈ 0.0644 µM) in the test with Cryptococcus neoformans; 0.25 µg/mL (≈ 0.515 µM) against Nakaseomyces glabratus; 0.0312 µg/mL (≈ 0.0644 µM) against Candida albicans [1]; 0.0312 µg/mL (≈ 0.0644 µM) against Candida parapsilosis; 0.0312 µg/mL (≈ 0.0644 µM) in the test with Candida albicans [2].
On to `C[C@@H](c1ncncc1F)[C@](O)(Cn1cncn1)c1ccc(F)cc1F` [VORICONAZOLE], for which the minimal inhibitory concentration (MIC) with Aspergillus fumigatus is 0.25 µg/mL (≈ 0.716 µM); in the test with Cryptococcus neoformans, 0.0156 µg/mL (≈ 0.0447 µM); in the test on Nakaseomyces glabratus, 0.0156 µg/mL (≈ 0.0447 µM); with Candida albicans [1], 0.0156 µg/mL (≈ 0.0447 µM); in the test on Candida parapsilosis, 0.0156 µg/mL (≈ 0.0447 µM); in the test on Candida albicans [2], 0.0156 µg/mL (≈ 0.0447 µM).
With `C[C@@H](N1Cc2sc(-c3cccnc3)cc2C1=O)[C@](O)(Cn1cncn1)c1ccc(F)cc1F`, the MIC in the test on Aspergillus fumigatus was determined as 16 µg/mL (≈ 34.2 µM); with Cryptococcus neoformans it was 0.0156 µg/mL (≈ 0.0334 µM); against Nakaseomyces glabratus, 0.0156 µg/mL (≈ 0.0334 µM); with Candida albicans [1] it was 0.0156 µg/mL (≈ 0.0334 µM); against Candida parapsilosis, 0.0156 µg/mL (≈ 0.0334 µM); against Candida albicans [2], 0.0156 µg/mL (≈ 0.0334 µM).
On to `C[C@@H](N1Cc2cc(-c3ccc(C#N)cc3)sc2C1=O)[C@](O)(Cn1cncn1)c1ccc(F)cc1F`, for which the MIC with Aspergillus fumigatus turned out to be 4 µg/mL (≈ 8.14 µM); in the test on Cryptococcus neoformans, 0.0156 µg/mL (≈ 0.0317 µM); with Nakaseomyces glabratus, 0.125 µg/mL (≈ 0.254 µM); in the test with Candida albicans [1], 0.0156 µg/mL (≈ 0.0317 µM); with Candida parapsilosis, 0.0156 µg/mL (≈ 0.0317 µM); against Candida albicans [2], 0.0156 µg/mL (≈ 0.0317 µM).
For `C[C@@H](N1Cc2cc(-c3ccccc3)sc2C1=O)[C@](O)(Cn1cncn1)c1ccc(F)cc1F`, the MIC was found to be 8 µg/mL (≈ 17.1 µM) against Aspergillus fumigatus; 0.0625 µg/mL (≈ 0.134 µM) against Cryptococcus neoformans; 0.125 µg/mL (≈ 0.268 µM) in the test on Nakaseomyces glabratus; 0.0156 µg/mL (≈ 0.0334 µM) against Candida albicans [1]; 0.0625 µg/mL (≈ 0.134 µM) against Candida parapsilosis; 0.0312 µg/mL (≈ 0.067 µM) in the test with Candida albicans [2].
Regarding `C[C@@H](N1Cc2cc(-c3ccc(F)cc3)sc2C1=O)[C@](O)(Cn1cncn1)c1ccc(F)cc1F`, the MIC in the test on Aspergillus fumigatus came to 4 µg/mL (≈ 8.26 µM); with Cryptococcus neoformans, 0.0625 µg/mL (≈ 0.129 µM); against Nakaseomyces glabratus, 0.125 µg/mL (≈ 0.258 µM); with Candida albicans [1] it was 0.0156 µg/mL (≈ 0.0322 µM); in the test on Candida parapsilosis it was 0.0612 µg/mL (≈ 0.126 µM); against Candida albicans [2], 0.0312 µg/mL (≈ 0.0645 µM).
With `C[C@@H](N1Cc2cc(-c3ccncc3)sc2C1=O)[C@](O)(Cn1cncn1)c1ccc(F)cc1F`, the MIC stood at 1 µg/mL (≈ 2.14 µM) in the test on Aspergillus fumigatus; 0.0156 µg/mL (≈ 0.0334 µM) against Cryptococcus neoformans; 0.0625 µg/mL (≈ 0.134 µM) against Nakaseomyces glabratus; 0.0156 µg/mL (≈ 0.0334 µM) against Candida albicans [1]; 0.0312 µg/mL (≈ 0.0668 µM) with Candida parapsilosis; 0.0312 µg/mL (≈ 0.0668 µM) in the test with Candida albicans [2].
As for `C[C@@H](n1cnc2cc(Cl)ccc2c1=O)[C@](O)(Cn1cncn1)c1ccc(F)cc1F` [ALBACONAZOLE], the MIC came to 0.25 µg/mL (≈ 0.579 µM) in the test with Aspergillus fumigatus; 0.0078 µg/mL (≈ 0.0181 µM) against Cryptococcus neoformans; 0.0156 µg/mL (≈ 0.0361 µM) in the test on Nakaseomyces glabratus; 0.0078 µg/mL (≈ 0.0181 µM) with Candida albicans [1]; 0.0156 µg/mL (≈ 0.0361 µM) against Candida parapsilosis; 0.0156 µg/mL (≈ 0.0361 µM) against Candida albicans [2].
Take `COc1ccc(-c2cc3c(s2)C(=O)N([C@H](C)[C@](O)(Cn2cncn2)c2ccc(F)cc2F)C3)cn1`: the MIC was 8 µg/mL (≈ 16.1 µM) in the test with Aspergillus fumigatus; 0.0312 µg/mL (≈ 0.0628 µM) against Cryptococcus neoformans; 0.125 µg/mL (≈ 0.251 µM) in the test with Nakaseomyces glabratus; 0.0156 µg/mL (≈ 0.0314 µM) in the test with Candida albicans [1]; 0.0312 µg/mL (≈ 0.0628 µM) with Candida parapsilosis; 0.0312 µg/mL (≈ 0.0628 µM) in the test with Candida albicans [2].
As to `Cc1ccc(-c2cc3c(s2)C(=O)N([C@H](C)[C@](O)(Cn2cncn2)c2ccc(F)cc2F)C3)cc1`, the minimum inhibitory concentration (MIC) turned out to be 4 µg/mL (≈ 8.32 µM) with Aspergillus fumigatus; 0.0625 µg/mL (≈ 0.13 µM) against Cryptococcus neoformans; 0.0625 µg/mL (≈ 0.13 µM) in the test with Nakaseomyces glabratus; 0.0312 µg/mL (≈ 0.065 µM) in the test with Candida albicans [1]; 0.0625 µg/mL (≈ 0.13 µM) with Candida parapsilosis; 0.0312 µg/mL (≈ 0.065 µM) in the test with Candida albicans [2].
For `C[C@@H](N1Cc2cc(-c3ccc(F)nc3)sc2C1=O)[C@](O)(Cn1cncn1)c1ccc(F)cc1F`, the MIC against Aspergillus fumigatus was found to be 8 µg/mL (≈ 16.5 µM); in the test with Cryptococcus neoformans, 0.25 µg/mL (≈ 0.515 µM); with Nakaseomyces glabratus, 1 µg/mL (≈ 2.06 µM); against Candida albicans [1], 0.125 µg/mL (≈ 0.257 µM); against Candida parapsilosis it was 0.25 µg/mL (≈ 0.515 µM); in the test with Candida albicans [2], 0.25 µg/mL (≈ 0.515 µM).

By MIC is commonly meant the lowest concentration that inhibits growth of the organism. Lower therefore signals greater potency.
